# Test results as given in the M2OR odorant receptor database.
# Positions count from the first letter of the chain named.
# Columns and labels:
# Details in all cases: stereoisomer not certain
# O14A2 I133V = system: T1, O14A2 I133V
# T1 sequence (whole entry): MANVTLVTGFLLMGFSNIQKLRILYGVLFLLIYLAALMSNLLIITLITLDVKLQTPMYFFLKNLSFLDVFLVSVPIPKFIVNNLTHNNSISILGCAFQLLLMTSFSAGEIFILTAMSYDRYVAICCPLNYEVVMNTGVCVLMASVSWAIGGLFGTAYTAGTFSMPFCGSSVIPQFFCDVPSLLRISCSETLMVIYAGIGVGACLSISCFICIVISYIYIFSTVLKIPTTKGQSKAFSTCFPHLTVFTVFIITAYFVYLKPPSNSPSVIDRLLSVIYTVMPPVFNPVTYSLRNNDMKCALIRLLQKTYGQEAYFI
# In short: (§1)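 Each receptor–molecule pair is labelled responsive or non-responsive (inactive) according to whether the original authors judged the measured signal statistically different from baseline. The data were taken from the main text and supplementary material of published papers and checked for typos and inconsistencies. Assay methods differed by source, with transient luciferase assays in mammalian cell lines being common.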
# O14CZ = system: T2, O14CZ
# T2 sequence (whole entry): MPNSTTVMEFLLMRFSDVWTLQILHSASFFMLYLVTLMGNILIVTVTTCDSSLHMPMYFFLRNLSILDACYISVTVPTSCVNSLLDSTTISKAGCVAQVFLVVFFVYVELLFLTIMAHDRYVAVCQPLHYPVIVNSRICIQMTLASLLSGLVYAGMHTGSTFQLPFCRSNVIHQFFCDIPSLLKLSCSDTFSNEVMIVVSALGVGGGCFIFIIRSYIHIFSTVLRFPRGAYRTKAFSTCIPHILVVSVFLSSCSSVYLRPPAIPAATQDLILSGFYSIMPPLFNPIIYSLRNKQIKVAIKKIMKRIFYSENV
# In short: as §1
# O14I1 V36A D50N Y216C = system: T3, O14I1 V36A D50N Y216C
# T3 sequence (whole entry): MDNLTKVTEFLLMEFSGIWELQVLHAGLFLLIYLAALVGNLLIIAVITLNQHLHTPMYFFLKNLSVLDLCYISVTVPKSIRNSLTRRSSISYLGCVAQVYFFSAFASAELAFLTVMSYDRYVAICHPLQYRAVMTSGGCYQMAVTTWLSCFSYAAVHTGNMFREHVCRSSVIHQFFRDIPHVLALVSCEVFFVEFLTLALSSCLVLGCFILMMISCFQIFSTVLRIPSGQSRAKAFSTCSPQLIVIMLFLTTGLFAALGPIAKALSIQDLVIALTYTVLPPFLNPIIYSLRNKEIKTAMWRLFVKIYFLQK
# In short: as §1
# O14J1 N3Y = system: T4, O14J1 N3Y
# T4 sequence (whole entry): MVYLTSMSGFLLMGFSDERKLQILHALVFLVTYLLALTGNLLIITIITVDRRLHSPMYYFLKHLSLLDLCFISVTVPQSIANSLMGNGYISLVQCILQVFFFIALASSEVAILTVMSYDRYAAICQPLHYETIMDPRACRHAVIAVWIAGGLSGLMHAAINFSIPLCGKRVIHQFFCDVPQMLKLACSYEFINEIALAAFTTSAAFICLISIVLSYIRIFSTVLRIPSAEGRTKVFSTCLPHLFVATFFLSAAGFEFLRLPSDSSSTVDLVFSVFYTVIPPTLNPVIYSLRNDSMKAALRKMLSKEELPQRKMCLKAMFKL
# In short: as §1
# O14K1 D119Y = system: T5, O14K1 D119Y
# T5 sequence (whole entry): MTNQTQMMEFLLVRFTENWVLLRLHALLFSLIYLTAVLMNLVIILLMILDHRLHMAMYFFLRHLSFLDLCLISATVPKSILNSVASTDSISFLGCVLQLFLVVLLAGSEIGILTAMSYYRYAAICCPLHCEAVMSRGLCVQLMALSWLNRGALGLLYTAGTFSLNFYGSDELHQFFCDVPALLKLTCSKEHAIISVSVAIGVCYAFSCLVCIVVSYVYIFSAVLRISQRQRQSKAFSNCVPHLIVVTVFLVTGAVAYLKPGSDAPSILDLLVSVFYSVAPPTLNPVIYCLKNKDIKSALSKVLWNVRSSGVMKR
# In short: as §1
# O2A25 = system: T6, O2A25
# T6 sequence (whole entry): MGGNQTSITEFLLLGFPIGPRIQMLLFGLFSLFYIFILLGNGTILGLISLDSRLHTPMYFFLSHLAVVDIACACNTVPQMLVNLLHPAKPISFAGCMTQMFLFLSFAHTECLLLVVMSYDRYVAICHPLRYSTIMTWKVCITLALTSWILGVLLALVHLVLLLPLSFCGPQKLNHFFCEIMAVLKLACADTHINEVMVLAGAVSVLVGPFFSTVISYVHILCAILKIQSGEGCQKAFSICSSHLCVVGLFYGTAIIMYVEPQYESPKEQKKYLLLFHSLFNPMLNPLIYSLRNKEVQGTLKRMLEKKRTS
# In short: as §1
# O2AE1 = system: T7, O2AE1
# T7 sequence (whole entry): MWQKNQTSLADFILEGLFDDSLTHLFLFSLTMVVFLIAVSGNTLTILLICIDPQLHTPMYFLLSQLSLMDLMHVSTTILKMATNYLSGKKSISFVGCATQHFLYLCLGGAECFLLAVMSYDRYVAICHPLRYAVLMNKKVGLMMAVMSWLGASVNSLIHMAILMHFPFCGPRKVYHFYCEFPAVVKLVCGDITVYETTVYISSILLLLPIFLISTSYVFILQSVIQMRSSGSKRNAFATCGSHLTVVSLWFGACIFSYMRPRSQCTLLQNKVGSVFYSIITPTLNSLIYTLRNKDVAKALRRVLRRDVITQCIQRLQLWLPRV
# In short: as §1
# O2AJ1 = system: T8, O2AJ1
# T8 sequence (whole entry): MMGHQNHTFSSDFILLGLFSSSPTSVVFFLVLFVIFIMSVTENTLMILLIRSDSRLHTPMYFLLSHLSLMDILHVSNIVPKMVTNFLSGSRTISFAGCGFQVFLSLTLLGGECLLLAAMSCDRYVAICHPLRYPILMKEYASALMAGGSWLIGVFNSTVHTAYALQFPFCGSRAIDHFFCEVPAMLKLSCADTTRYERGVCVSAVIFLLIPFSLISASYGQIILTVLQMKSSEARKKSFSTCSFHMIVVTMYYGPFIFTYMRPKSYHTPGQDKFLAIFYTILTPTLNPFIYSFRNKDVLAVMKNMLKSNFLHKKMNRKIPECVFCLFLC
# In short: as §1
# O2AK2 S99N = system: T9, O2AK2 S99N
# T9 sequence (whole entry): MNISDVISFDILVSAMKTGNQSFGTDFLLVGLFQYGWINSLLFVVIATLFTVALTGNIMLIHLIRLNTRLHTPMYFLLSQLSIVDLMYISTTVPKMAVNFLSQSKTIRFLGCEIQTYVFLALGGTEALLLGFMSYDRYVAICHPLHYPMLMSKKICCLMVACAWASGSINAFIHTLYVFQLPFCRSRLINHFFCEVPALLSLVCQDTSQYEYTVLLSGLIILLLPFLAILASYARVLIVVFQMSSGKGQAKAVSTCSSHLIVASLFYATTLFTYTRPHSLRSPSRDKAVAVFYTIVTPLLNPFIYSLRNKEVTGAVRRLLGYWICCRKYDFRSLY
# In short: as §1
# O2T11 = system: T10, O2T11
# T10 sequence (whole entry): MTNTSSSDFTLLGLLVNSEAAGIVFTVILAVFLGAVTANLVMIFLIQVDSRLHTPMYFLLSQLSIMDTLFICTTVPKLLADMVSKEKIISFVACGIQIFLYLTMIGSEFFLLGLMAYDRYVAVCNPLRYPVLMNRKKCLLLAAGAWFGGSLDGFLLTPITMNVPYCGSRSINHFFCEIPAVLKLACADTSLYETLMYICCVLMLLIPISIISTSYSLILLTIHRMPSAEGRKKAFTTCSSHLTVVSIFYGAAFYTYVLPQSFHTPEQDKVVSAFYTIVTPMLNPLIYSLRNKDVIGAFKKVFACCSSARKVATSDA
# In short: as §1
# O2T27 L36V V134D = system: T11, O2T27 L36V V134D
# T11 sequence (whole entry): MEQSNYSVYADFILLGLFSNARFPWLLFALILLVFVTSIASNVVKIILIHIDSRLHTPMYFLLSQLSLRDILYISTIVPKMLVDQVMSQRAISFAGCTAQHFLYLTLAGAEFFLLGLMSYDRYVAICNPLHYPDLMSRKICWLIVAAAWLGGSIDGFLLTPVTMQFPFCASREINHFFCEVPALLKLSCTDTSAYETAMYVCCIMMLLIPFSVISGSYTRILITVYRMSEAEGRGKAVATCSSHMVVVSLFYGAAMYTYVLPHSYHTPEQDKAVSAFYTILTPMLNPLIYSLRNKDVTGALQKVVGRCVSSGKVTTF
# In short: as §1
# O2T29 Q24R = system: T12, O2T29 Q24R
# T12 sequence (whole entry): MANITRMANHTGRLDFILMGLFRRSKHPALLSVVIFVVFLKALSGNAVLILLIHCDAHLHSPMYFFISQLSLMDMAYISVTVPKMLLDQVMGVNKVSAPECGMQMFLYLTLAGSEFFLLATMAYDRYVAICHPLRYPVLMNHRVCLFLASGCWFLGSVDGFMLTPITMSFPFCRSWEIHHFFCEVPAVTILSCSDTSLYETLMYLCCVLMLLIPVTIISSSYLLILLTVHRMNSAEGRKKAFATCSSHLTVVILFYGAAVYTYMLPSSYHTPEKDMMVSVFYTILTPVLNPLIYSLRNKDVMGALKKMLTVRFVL
# In short: as §1
# O2T33 A169V = system: T13, O2T33 A169V
# T13 sequence (whole entry): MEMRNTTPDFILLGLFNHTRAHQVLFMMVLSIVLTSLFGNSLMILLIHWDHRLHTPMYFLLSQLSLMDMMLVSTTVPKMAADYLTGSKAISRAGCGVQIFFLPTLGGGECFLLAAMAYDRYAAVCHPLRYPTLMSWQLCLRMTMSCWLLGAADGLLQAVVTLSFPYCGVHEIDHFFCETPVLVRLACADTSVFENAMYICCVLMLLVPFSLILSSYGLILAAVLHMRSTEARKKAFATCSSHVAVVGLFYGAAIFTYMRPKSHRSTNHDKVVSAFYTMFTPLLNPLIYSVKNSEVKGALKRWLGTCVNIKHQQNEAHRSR
# In short: as §1
# O2T33 G297E I309L = system: T14, O2T33 G297E I309L
# T14 sequence (whole entry): T13 sequence (whole entry) with V169A, G297E, I309L
# In short: as §1
# O2T34 Q6P R267P = system: T15, O2T34 Q6P R267P
# T15 sequence (whole entry): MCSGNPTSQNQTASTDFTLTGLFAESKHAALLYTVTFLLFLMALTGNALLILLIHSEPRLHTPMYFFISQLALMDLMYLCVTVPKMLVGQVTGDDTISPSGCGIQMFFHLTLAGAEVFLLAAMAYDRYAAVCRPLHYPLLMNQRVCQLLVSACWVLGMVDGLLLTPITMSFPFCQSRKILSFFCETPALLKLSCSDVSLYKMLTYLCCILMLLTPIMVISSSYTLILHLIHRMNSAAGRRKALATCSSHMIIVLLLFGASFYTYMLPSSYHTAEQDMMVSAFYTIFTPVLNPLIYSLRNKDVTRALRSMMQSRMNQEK
# In short: as §1
# O2T34 R267P = system: T16, O2T34 R267P
# T16 sequence (whole entry): T15 sequence (whole entry) with P6Q
# In short: as §1
# O4A47 = system: T17, O4A47
# T17 sequence (whole entry): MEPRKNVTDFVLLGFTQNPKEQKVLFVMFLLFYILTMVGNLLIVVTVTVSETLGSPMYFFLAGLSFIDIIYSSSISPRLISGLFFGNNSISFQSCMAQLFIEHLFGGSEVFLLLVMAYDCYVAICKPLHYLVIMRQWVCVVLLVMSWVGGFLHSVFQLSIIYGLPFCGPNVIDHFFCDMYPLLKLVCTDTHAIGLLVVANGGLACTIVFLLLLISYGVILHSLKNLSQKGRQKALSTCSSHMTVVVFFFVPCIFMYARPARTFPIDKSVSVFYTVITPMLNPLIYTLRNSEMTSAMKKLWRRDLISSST
# In short: as §1
# O4C46 S240F C252Y K288R = system: O4C46 S240F C252Y K288R
# In short: as §1
# O4F15 A272T = system: T18, O4F15 A272T
# T18 sequence (whole entry): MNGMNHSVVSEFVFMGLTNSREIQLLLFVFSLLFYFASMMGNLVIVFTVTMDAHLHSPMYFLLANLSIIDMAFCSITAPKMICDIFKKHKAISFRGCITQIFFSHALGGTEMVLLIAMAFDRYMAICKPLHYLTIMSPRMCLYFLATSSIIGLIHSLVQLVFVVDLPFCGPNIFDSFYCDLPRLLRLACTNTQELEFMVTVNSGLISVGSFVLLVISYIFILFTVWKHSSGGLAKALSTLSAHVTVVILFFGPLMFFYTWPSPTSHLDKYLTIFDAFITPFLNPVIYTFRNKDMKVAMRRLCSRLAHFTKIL
# In short: as §1
# O1440 = system: T19, O1440
# T19 sequence (whole entry): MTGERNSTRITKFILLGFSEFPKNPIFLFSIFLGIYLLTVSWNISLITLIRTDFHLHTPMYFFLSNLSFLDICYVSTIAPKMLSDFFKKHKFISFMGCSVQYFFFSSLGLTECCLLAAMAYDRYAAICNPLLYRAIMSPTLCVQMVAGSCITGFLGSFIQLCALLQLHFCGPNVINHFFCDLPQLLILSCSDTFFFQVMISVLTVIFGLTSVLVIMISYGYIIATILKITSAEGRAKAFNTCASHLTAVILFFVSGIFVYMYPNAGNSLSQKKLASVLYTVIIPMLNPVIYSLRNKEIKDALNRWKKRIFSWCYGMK
# In short: as §1
# 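Note: active if original authors judged signal statistically different from baseline.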
compound,measurement,setting,value
Cc1cnc(C)c(C)n1,odorant receptor agonist call,O14A2 I133V,inactive
same,odorant receptor agonist call,O14CZ,inactive
same,odorant receptor agonist call,O14I1 V36A D50N Y216C,inactive
same,odorant receptor agonist call,O14J1 N3Y,inactive
same,odorant receptor agonist call,O14K1 D119Y,inactive
same,odorant receptor agonist call,O2A25,inactive
same,odorant receptor agonist call,O2AE1,inactive
same,odorant receptor agonist call,O2AJ1,inactive
same,odorant receptor agonist call,O2AK2 S99N,inactive
same,odorant receptor agonist call,O2T11,inactive
same,odorant receptor agonist call,O2T27 L36V V134D,inactive
same,odorant receptor agonist call,O2T29 Q24R,inactive
same,odorant receptor agonist call,O2T33 A169V,inactive
same,odorant receptor agonist call,O2T33 G297E I309L,inactive
same,odorant receptor agonist call,O2T34 Q6P R267P,inactive
same,odorant receptor agonist call,O2T34 R267P,inactive
same,odorant receptor agonist call,O4A47,inactive
same,odorant receptor agonist call,O4C46 S240F C252Y K288R,inactive
same,odorant receptor agonist call,O4F15 A272T,inactive
CCCCCCCCCCCCCC(C)=O,odorant receptor agonist call,O1440,active
CC1CC=CCCCCCCCCCC(=O)C1 (stereo unspecified),odorant receptor agonist call,O1440,active
